How the values were obtained:
[1] = target: 5-hydroxytryptamine receptor 6 (Homo sapiens) (UniProt P50406); test: Displacement of [3H]-LSD from human recombinant 5-HT6 receptor expressed in CHO cells at 10^-6 M incubated for 60 mins by microbeta2 scintillation counter relative to control; type: cell-based
Procedure, shortened: (§1)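 Radioligand displacement from recombinant human receptor membranes, tested at two final concentrations (10^-6 and 10^-7 M), with scintillation counting. Results were expressed as percent inhibition of specific binding.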

[2] = target: 3',5'-cyclic-AMP phosphodiesterase 4B (Homo sapiens) (UniProt Q07343); test: Inhibition of human recombinant full length N-terminal GST-tagged PDE4B1 expressed in baculovirus infected Sf9 cells at 10^-5 M using cAMP as substrate incubated for 20 mins followed by substrate addition by luciferase assay relative to control
3',5'-cyclic-AMP phosphodiesterase 4B (Homo sapiens), sequence (Q07343 whole entry): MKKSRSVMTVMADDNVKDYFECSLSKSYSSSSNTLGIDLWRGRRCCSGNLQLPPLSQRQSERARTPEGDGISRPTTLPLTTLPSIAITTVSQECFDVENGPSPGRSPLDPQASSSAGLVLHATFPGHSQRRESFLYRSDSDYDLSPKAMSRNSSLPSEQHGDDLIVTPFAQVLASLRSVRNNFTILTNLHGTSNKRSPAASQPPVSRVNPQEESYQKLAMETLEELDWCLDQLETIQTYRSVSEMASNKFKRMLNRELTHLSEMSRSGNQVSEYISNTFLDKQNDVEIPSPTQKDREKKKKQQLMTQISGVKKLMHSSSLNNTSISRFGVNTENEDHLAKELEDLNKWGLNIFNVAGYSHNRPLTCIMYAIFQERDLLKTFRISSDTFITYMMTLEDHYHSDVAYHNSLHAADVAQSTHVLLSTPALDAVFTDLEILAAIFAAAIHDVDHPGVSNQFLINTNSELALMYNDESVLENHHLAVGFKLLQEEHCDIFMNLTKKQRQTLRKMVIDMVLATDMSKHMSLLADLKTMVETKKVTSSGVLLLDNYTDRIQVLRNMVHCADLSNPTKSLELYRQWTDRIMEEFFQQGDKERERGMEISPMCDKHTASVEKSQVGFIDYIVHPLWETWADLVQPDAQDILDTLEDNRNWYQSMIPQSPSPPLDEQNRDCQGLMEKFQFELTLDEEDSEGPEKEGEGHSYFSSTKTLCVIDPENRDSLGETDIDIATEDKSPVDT

[3] = target: T1, 5-hydroxytryptamine receptor 1A (Homo sapiens, UniProt P08908); test: Displacement of [3H]-8-OH-DPAT from human recombinant 5-HT1A receptor expressed in HEK293 cells incubated for 60 mins by microbeta2 scintillation counter; type: cell-based
T1 sequence (P08908 whole entry): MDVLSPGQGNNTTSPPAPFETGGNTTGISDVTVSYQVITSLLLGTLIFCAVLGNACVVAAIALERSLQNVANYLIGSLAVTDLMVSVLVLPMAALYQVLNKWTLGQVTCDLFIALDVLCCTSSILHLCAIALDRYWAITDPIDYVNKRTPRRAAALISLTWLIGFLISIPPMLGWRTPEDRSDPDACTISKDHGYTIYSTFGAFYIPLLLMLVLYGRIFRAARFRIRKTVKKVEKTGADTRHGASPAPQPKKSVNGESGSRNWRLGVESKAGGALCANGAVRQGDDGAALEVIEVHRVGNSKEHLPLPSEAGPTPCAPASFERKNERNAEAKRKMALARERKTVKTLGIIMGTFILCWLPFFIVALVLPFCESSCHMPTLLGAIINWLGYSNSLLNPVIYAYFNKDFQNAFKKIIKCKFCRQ

[4] = target: T2, 5-hydroxytryptamine receptor 7 (Homo sapiens, UniProt P34969); test: biochemical; type: cell-based, CHO
T2 sequence (P34969 whole entry): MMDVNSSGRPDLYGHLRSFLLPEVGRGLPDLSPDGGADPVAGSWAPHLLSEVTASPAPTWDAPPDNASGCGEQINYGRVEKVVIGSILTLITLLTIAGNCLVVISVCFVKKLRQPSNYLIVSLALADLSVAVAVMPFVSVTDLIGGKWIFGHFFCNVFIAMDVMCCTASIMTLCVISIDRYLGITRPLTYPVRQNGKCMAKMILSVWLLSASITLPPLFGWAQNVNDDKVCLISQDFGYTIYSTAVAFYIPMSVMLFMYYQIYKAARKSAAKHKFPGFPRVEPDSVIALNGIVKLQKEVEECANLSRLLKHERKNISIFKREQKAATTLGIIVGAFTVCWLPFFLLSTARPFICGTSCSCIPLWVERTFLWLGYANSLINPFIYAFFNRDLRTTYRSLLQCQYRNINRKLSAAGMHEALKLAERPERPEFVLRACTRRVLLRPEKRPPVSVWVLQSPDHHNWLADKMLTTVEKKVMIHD

[5] = target: 5-hydroxytryptamine receptor 6 (Homo sapiens) (UniProt P50406); test: Displacement of [3H]-LSD from human recombinant 5-HT6 receptor expressed in CHO cells at 10^-7 M incubated for 60 mins by microbeta2 scintillation counter relative to control; type: cell-based; procedure, shortened: as §1
[6] = target: T3, 5-hydroxytryptamine receptor 1A (Homo sapiens) (UniProt P08908); test: Agonist activity at human recombinant 5-HT1A receptor expressed in CHOK1 cells measured after 1 hr by microbeta2 scintillation counter relative to control; type: cell-based
T3 sequence (whole entry): T1 sequence (P08908 whole entry)
Procedure, shortened: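 Aequorin Ca2+ assay in CHO-K1 cells coexpressing mitochondrial aequorin, human 5-HT1A and Gα16. Thawed cells were loaded with coelenterazine h (5 μM final) for 16 h at 16 °C in the dark with agitation, then diluted to 5000 cells/ml. After 1 h they were injected onto the compounds (8–10 concentrations) and luminescence was recorded for 30 s.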

[7] = target: T3, 5-hydroxytryptamine receptor 1A (Homo sapiens); test: Antagonist activity at human recombinant 5-HT1A receptor expressed in CHOK1 cells incubated for 25 mins followed by addition of […] by microbeta2 scintillation counter relative to control; type: cell-based
Procedure, shortened: (§2)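 Aequorin Ca2+ assay in antagonist mode in CHO-K1 cells expressing human 5-HT1A, Gα16 and mitochondrial aequorin, loaded with 5 μM coelenterazine h. Cells were injected onto the compounds (8–10 concentrations) and incubated for 25 min.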

[8] = target: T2, 5-hydroxytryptamine receptor 7; test: Agonist activity at human recombinant 5-HT7 receptor expressed in CHOK1 cells by LANCE TR-FRET assay relative to control; type: cell-based
Procedure, shortened: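 cAMP assay in CHO-K1 cells expressing human 5-HT7 […], at 2x10^5 cells/ml in HBSS with 5 mM HEPES, IBMX and 0.1% BSA, pH 7.4. Cells were stimulated with the compounds (8 concentrations) for 60 min at room temperature. cAMP was read by LANCE Ultra TR-FRET after 1 h with tracer and antibody. EC50 was obtained by nonlinear regression.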

[9] = target: T2, 5-hydroxytryptamine receptor 7; test: Antagonist activity at human recombinant 5-HT7 receptor expressed in CHOK1 cells measured after 60 mins in the presence of serotonin by LANCE TR-FRET assay relative to control; type: cell-based
[10] = target: T3, 5-hydroxytryptamine receptor 1A (Homo sapiens); test: Antagonist activity at human recombinant 5-HT1A receptor expressed in CHOK1 cells assessed as equilibrium binding constant incubated for 25 mins followed by addition of methiothepin by microbeta2 scintillation counter; type: cell-based; details: in the assay text read “serotonin” for “methiothepin”; procedure, shortened: as §2
[11] = target: T2, 5-hydroxytryptamine receptor 7; test: Antagonist activity at human recombinant 5-HT7 receptor expressed in CHOK1 cells assessed as equilibrium binding constant measured after 60 mins in the presence of serotonin by LANCE TR-FRET assay; type: cell-based
[12] = target: T1, 5-hydroxytryptamine receptor 1A; test: Antagonist activity at human recombinant 5-HT1A receptor expressed in CHOK1 cells incubated for 25 mins followed by addition of methiothepin by microbeta2 scintillation counter; type: cell-based; procedure, shortened: as §2
[13] = target: T2, 5-hydroxytryptamine receptor 7; test: Antagonist activity at human recombinant 5-HT7 receptor expressed in CHOK1 cells measured after 60 mins in the presence of serotonin by LANCE TR-FRET assay; type: cell-based
SW480 = test: Cytotoxicity against human SW480 cells assessed as growth inhibition measured after 72 hrs by MTT assay; type: functional, cell-based; details: SW480, 72 h
Procedure, shortened: (§3)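 Cells were seeded at 1 × 10^4 per well: SW480 in MEM, PC3 in RPMI 1640, HaCaT in DMEM high glucose, each with 10% FBS. Compounds were added at 10–140 µM and incubated for 72 h. MTT was then added at 0.5 mg/mL in serum-free medium for 4 h at 37 °C. Formazan was dissolved in DMSO/isopropanol (1:1) and read at 570 nm. IC50 was given in µM; untreated cells served as control.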

PC-3 = test: Cytotoxicity against human PC3 cells assessed as growth inhibition measured after 72 hrs by MTT assay; type: functional, cell-based; details: PC-3, 72 h; procedure, shortened: as §3
HaCaT = test: Cytotoxicity against human HaCaT cells assessed as growth inhibition measured after 72 hrs by MTT assay; type: cell-based; procedure, shortened: as §3
[14] = Selectivity index, ratio of IC50 for human HaCaT cells to IC50 for human SW480 cells
[15] = Selectivity index, ratio of IC50 for human HaCaT cells for human PC3 cells; type: toxicity; details: HaCaT cells versus PC3 cells, read-out: Ratio IC50
Mus musculus [16] = test: Antidepressant activity in Swiss albino mouse assessed as decrease in immobility time at 0.625 to 2.5 mg/kg, ip measured after 60 mins by forced swim test relative to control; type: functional; parameters: scale not given: the % may be the effect or the level left
Procedure, shortened: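 Male Swiss albino mice (22–26 g), 7–10 per dose, were dosed ip in 1% Tween 80 at 10 ml/kg 60 min before the test. In the Porsolt test, each mouse was placed for 6 min in a cylinder with 6 cm of water at 23–25 °C. Immobility was scored over the last 4 min and compared with vehicle controls by ANOVA/Bonferroni.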

Mus musculus [17] = test: Effect on locomotor activity in Swiss albino mouse at 0.625 to 2.5 mg/kg, ip; type: ADME, organism-based; details: in vivo
Procedure, shortened: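 Male Swiss albino mice were dosed ip in 1% Tween 80 at 10 ml/kg 60 min before testing. Each mouse was placed individually in a cage in a photobeam activity monitor. Ambulation crossings were counted from 2 to 6 min.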

[18] = Metabolic stability in mouse liver microsomes assessed as metabolite formation measured after 30 mins in the presence of NADPH by LC-MS/MS analysis; type: ADME, Microsome; details: 0.5 h
Procedure, shortened: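 Compound (20 µM final) was preincubated with mouse liver microsomes (0.4 mg/mL) in 100 mM potassium phosphate, pH 7.4, at 37 °C for 15 min. The reaction was started with an NADPH-regenerating system and sampled at 5, 15 and 30 min. Levallorphan internal standard was added, the reaction was stopped with perchloric acid, and samples were analysed by LC-MS/MS. No-NADPH incubations served as negative controls.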

[19] = target: 5-hydroxytryptamine receptor 2A (Homo sapiens) (UniProt P28223); details: HEK293, at 1 µM
5-hydroxytryptamine receptor 2A (Homo sapiens), sequence (P28223 whole entry): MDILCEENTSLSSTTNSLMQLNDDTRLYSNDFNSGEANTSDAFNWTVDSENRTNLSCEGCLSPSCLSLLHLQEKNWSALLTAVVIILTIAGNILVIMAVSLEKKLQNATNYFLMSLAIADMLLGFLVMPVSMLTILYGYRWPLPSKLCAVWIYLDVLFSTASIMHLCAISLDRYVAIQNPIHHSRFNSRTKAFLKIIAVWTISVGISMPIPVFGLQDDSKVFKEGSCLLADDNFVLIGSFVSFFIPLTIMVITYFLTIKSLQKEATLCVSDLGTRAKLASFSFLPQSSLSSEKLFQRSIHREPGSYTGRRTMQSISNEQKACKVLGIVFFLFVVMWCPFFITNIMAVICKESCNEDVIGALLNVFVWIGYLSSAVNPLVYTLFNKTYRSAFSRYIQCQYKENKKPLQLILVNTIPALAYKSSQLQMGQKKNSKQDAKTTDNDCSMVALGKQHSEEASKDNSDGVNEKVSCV

[20] = target: 5-hydroxytryptamine receptor 2A (Homo sapiens) (UniProt P28223); details: HEK293, at 0.1 µM
in vitro [21] = details: CD1, mouse, liver microsomes
in vitro [22] = details: CD1, mouse, liver microsomes; remark: listed apart in the source

5-hydroxytryptamine receptor 6 (Homo sapiens), sequence (P50406 whole entry): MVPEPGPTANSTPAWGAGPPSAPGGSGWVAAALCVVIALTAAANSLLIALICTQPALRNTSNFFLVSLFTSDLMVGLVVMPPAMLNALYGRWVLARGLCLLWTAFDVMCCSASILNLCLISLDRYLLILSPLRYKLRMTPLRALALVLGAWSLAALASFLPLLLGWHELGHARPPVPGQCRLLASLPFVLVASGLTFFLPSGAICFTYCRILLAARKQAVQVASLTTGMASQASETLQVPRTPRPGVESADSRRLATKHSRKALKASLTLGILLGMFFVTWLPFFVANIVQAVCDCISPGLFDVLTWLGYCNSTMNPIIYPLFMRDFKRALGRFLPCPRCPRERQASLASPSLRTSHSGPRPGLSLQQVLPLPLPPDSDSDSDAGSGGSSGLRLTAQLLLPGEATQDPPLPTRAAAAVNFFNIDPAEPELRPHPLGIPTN

COc1ccc(/C=C2\NC(=O)N(CCCCN3CCN(c4ccccc4OC)CC3)C2=O)cc1OC1CCCC1
inhibition [1]: 5% | inhibition [2]: 14% | Ki [3]: 0.001 µM | Ki [4]: 0.001 µM | inhibition [5]: 0% | Emax [6]: 6% | Emax [7]: 3% | Emax [8]: 14% | Emax [9]: 33% | Kb [10]: 0.0017 µM | Kb [11]: 0.073 µM | IC50 ([12]; in the assay text read “serotonin” for “methiothepin”, read-out: IC50): 0.054 µM | IC50 ([12]; read-out: pIC50 (converted)): 0.0617 µM | IC50 [13]: 0.219 µM | IC50 (SW480): 185 µM | IC50 (PC-3): 254 µM | IC50 (HaCaT): 151 µM | Ratio IC50 [14]: 0.81 | selectivity ratio [15]: 0.59 | Activity (Mus musculus [16]): 30% | Activity (Mus musculus [17]): Non-Toxic | Drug metabolism [18]: Metabolite_Detected | inhibition [19]: 95% | inhibition [20]: 50% | half-life (in vitro [21]): 12.8 min | microsomal CLint (in vitro [22]): 136 µL/min/mg

Reference: ChEMBL document CHEMBL4342411, “Novel multitarget 5-arylidenehydantoins with arylpiperazinealkyl fragment: Pharmacological evaluation and investigation of cytotoxicity and metabolic stability” (Bioorg Med Chem, 2019)
